Hits are enriched below; roughly 1.6% of the tested compounds scored in any of these assays.
PAD4 FP inh = human PAD4 inhibitors, primary screen, biochemical, fluorescence polarization, 1536-well format | recombinant PAD4, RCA probe fluorescence polarization | Protein-arginine deiminase type-4 (Homo sapiens), Q9UM07 | AID 485272, 2010 | actives 0.41% (n = 330,000) | inhibition, % at 6.36 µM;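 active = percent inhibition above a cutoff equal to the mean of all tested compounds plus 3 SD, cut at about 15% in these data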;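 also: 0% = PAD4 with RCA probe and DMSO and 100% = probe without PAD4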
Fh CTSL1 inh = Fasciola hepatica cathepsin L1 inhibitors, primary screen, counter-screen for PFM18AAP inhibitor project, biochemical, QFRET, fluorogenic peptide substrate; recombinant F. hepatica cathepsin L1, Z-Leu-Arg-MCA fluorescence; inhibition, % at 5.96 µM; actives 0.49% (n = 300,000);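 active = inhibition above the mean of all tested compounds plus 3 SD, set per screening campaign, cut at about 17% in these data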;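 also: 0% = plate median of test compound wells and 100% = 1 µM Z-Phe-Ala-diazomethylketone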
TDP2 absorb = human TDP2 enzyme inhibitors, primary screen, biochemical, epi absorbance, recombinant enzyme | Tyrosyl-DNA phosphodiesterase 2 (Homo sapiens), O95551 | T5PNP hydrolysis, p-nitrophenol absorbance 415 nm | inhibition, % at 12.8 µM | actives 0.34% (n = 370,000) | AID 720702, 2013;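 active = inhibition above the mean of all tested compounds plus 3 SD, set per campaign, cut at about 25% in these data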;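 also: 0% = DMSO with enzyme and 100% = buffer with substrate but no TDP2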
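Material: recombinant human TDP2; quantity: TDP2 enzyme at 120 nM final; medium: Tris-HCl pH 7.5 with MgCl2; compound: single concentration, 12.8 µM nominal, with 1% DMSO; incubation: 2 h enzyme incubation at 37 °C; signal: epi absorbance; measure: percent inhibition; benchmarks: high control without enzyme, low control DMSO plus TDP2; repeats: singlicate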
UCH37 DUB inh = inhibitors of human UCH37 deubiquitinase, primary screen, biochemical, Ub-AMC cleavage, fluorescence; Ubiquitin carboxyl-terminal hydrolase isozyme L5 (Homo sapiens), Q9Y5K5; purified proteasome/UCH37; inhibition, % (test concentration not listed); actives 0.33% (n = 330,000); AID 588478, 2011;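 active = mean inhibition over replicate wells above about 20%, limit read from the data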;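 also: 0% = compound-free wells with enzyme and 100% = wells lacking proteasome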
Target sequence (Q9Y5K5 whole entry, looked up): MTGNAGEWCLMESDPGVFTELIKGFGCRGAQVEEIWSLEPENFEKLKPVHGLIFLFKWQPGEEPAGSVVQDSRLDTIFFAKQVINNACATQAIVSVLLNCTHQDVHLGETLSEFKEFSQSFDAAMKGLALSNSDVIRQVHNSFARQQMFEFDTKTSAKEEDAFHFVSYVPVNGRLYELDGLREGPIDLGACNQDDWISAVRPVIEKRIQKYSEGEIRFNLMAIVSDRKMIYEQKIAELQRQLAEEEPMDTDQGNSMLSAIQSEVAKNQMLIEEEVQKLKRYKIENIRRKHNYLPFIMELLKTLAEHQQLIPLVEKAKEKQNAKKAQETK
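Material: Human UCH37 enzyme supplied as purified proteasome complex | Schedule: 30 min compound-proteasome preincubation then 25 min substrate reaction, room temperature | Detection: AMC fluorescence from Ub-AMC cleavage, excitation 355 nm, emission 460 nm | Benchmarks: Wells without proteasome as full block, compound-free enzyme plus substrate as uninhibited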
GSTO1 counter = inhibitors of recombinant GSTO1, primary screen, counter-screen for RBBP9 inhibitor project, biochemical, fluorescence polarization; Glutathione S-transferase omega-1 (Homo sapiens), P78417; activity-based probe fluorescence polarization; inhibition, % at 5.96 µM; actives 1.1% (n = 300,000); AID 1974, 2009;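 active = inhibition above the campaign mean inhibition plus 3 SD, cut at about 35% in these data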;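 also: 0% = GSTO1-1 with DMSO and 100% = wells lacking GSTO1-1 enzyme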
HKDC1 inh = HKDC1 hexokinase inhibitors, primary screen, biochemical, fluorescence, uHTS | Q2TB90 | recombinant HKDC1, G6PDH/diaphorase resazurin coupled fluorescence | inhibition, % at 20 µM | actives 0.16% (n = 340,000);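 active = inhibition above about 35% when tested at 20 µM, limit read from the data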;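 also: plate controls were DMSO wells with enzyme for no effect and DMSO wells lacking enzyme for full effect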
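Material – in-house recombinant HK5 (HKDC1) enzyme · Quantity – HKDC1 at 5 µg/mL · Buffer or medium – pH 8.0 Tris buffer with 10 mM MgCl2 · Reagent – glucose with 1 mM ATP · Dosing – single 20 µM dose · Times – reaction time 90 min, room temperature, protected from light · Technique – resorufin fluorescence at 613 nm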
* hit, by the source's call; i = inactive; · = no result shown; ! = not active in a repeat.

SMILES | PAD4 FP inh | Fh CTSL1 inh | TDP2 absorb | UCH37 DUB inh | GSTO1 counter | HKDC1 inh
CC(NC(=O)Nc1ccccn1)N1C(=O)C2C3C=CC(C3)C2C1=O (centres undefined) | -2 | 6 | 0 | 23* | 6 | 6
CCCCN(CCCC)CCn1cnc2c([nH]c3ccc(OC)cc32)c1=O | 6 | 107* | -3 | -25 | 10 | 2
NCCCS(=O)(=O)O | 4 | 19*! | 7 | 5 | 1 | 1
CN(C)c1ccc(/C=N/NC(N)=S)cc1[N+](=O)[O-] | -1 | 19* | -19 | · | 2 | -1
CC[n+]1c(/C=C/N(C)c2ccccc2)oc2ccccc21 | -4 | 4 | 5 | 21* | 4 | 10
Clc1ccc(N/N=C/c2cccnc2)cc1 | -4 | 17* | -8 | · | 0 | 17
CN(C)CCCNC(=O)CCc1nc2ccccc2c(=O)[nH]1 | -1 | 3 | 4 | 20* | 9 | -10
O=C1Cc2ccccc2C(=O)N1Cc1ccccc1 | -19 | 1 | -5 | 26* | 5 | 5
O=C(NCc1ccccc1)C1(C(F)(F)F)C/C(=C/CCO)CCCO1 (centres undefined) | 0 | 0 | 3 | 3 | 2 | -5
Cc1occc1-c1nnc(SCC(=O)c2ccc(F)cc2)o1 | 2 | 2 | 5 | 4 | 36* | -5
C=CCN(C(=O)c1csnn1)C(C(=O)NCc1ccc(F)cc1)c1ccccc1 (centres undefined) | -4 | -2 | -16 | 2 | -2 | 4
CC(=NNC(=O)c1ccc(Br)s1)c1ccncc1 | · | · | · | 2 | · | ·
O=c1ccsn1Cc1ccccc1 | 6 | 24* | 6 | 2 | -3 | 5
COc1ccc2nc(N3CCC(O)CC3)c(C#N)cc2c1 | -14 | 15 | 6 | -97 | 36* | 9
CCN1/C(=C\C(=S)Nc2ccccc2)Sc2ccccc21 | 13 | 4 | -14 | 6 | 7 | -5
CCCCCC1CC(C(C)=NNC(N)=O)OC1=O (centres undefined) | · | · | · | -4 | · | ·
Cc1ccc(S(=O)(=O)N=C(N)Nc2nc(C)c3cc(C)ccc3n2)cc1 | · | · | · | -18 | · | ·
COc1ccc(CCN/C=C2/CC(=O)NC2=O)cc1OC | 3 | 25* | 0 | 2 | 4 | -4
Cc1cc(SCC2=NNC(=O)C2)c(Cl)cc1Cl | -5 | 3 | -11 | 3 | 26 | -3
O=C(O)/C=C/S(=O)(=O)c1ccc2ccccc2c1 | -5 | 54* | 0 | 3 | 5 | -3
Cc1ccc(-c2cc(C(=O)NN=C/C=C/c3ccccc3)n[nH]2)s1 | · | · | · | 3 | · | ·
CC(C)Cn1c(N)c(C(=O)CSc2nc3ncc(Cl)cc3[nH]2)c(=O)n(C)c1=O | -5 | 0 | -12 | 0 | -13 | 4
N#CCCn1cc(C=NO)c(-c2ccccc2)n1 | · | · | · | 2 | · | ·
C/C(=C\C=C\c1ccccc1)C(=O)c1c(C)cc(C)[nH]c1=O | 0 | 22* | 7 | 1 | 0 | 0
Cc1ccc2c(c1)Oc1ccc([N+](=O)[O-])cc1C(=O)N2 | 0 | -1 | 4 | 1 | 5 | -6
CCOC(=O)Cc1csc(N/N=C/c2ccccc2)n1 | -7 | 2 | 8 | · | 1 | 13
COc1ccc(OCC(=O)NNC(=O)c2ccc3c(=O)n4c(nc3c2)CCC4)cc1 | -3 | -7 | 13 | 2 | 37* | -3
O=C(CSc1nc2ccccc2c(=O)[nH]1)Nc1ccc([N+](=O)[O-])cc1 | 2 | · | -19 | 3 | · | -3

High-throughput results (PubChem)
